B1: tRNA (parent)
chain: GUUCCGUUGGCGUAAUGGUAACGCGUCUCCCUCCUAAGGAGAAGACUGCGGGUUCGAGUCCCGUACGGAACG

This sample holds only a part of the variants without activity.

Variants of B1 are the subject of the data set. As to the kind of experiment: yeast fitness relative to wild type (ratio to wild type); higher = fitter; tRNA-Arg(CCU), competitive growth, 37 C, YPD. The essentials: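 Changes in genotype frequencies gave Darwinian fitness relative to wild type. Frequencies were read by 100-nucleotide paired-end sequencing of gene amplicons before and after pooled Saccharomyces cerevisiae strains, carrying tRNA-Arg(CCU) gene variants at the native locus, were competed in YPD at 37°C for 24 hours in six replicates. A genotype was kept only with ≥ 100 starting reads, and estimates < 0.5 were set to 0.5.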
For U64A G67A, the yeast fitness was 0.84.

G63A A65G: the yeast fitness stood at 0.889.

Take U64C A65U: the yeast fitness came out at 0.928.

On to U64C A65G, for which the yeast fitness was determined as 0.86.

On to C62U G63A A70C, for which the yeast fitness amounted to 0.583.

Turning to C60G C66G G68A, the yeast fitness is no more than 0.5.

A65C A69G A70U: the yeast fitness is 0.519.

In the case of C61U C62G, the yeast fitness turned out to be 0.718.

Regarding C61U C62U, the yeast fitness is 0.748.

C62A G67C: the yeast fitness came to 0.81.

C62A G67A: the yeast fitness is 0.817.

Turning to C66U A69U, the yeast fitness came out at 0.831.

As for C66U A69C, the yeast fitness was determined as 0.743.

For G58A G68U, the yeast fitness was 0.835.

As for U59G A65C C66A, the yeast fitness was no more than 0.5.

In the case of G58A C66G, the yeast fitness turned out to be 0.943.

C60A A65U: the yeast fitness amounted to 0.58.

In the case of A65G G68C, the yeast fitness came to 0.859.

On to C61A A65G, for which the yeast fitness amounted to 0.595.

As to C60G G67C, the yeast fitness was 0.574.

As for C61U U64A A69G, the yeast fitness was 0.597.

With A69C A70U, the yeast fitness was 1.05.

Turning to A69C A70C, the yeast fitness stood at 0.982.

Take A69C A70G: the yeast fitness is 1.02.

Turning to C61G G68A, the yeast fitness came to 0.677.

Take C61G G68U: the yeast fitness is 0.558.

With C66U A70G, the yeast fitness is 0.973.

As for G58U A65U, the yeast fitness was determined as 0.979.

Take U59G A70U: the yeast fitness worked out at 0.747.

Turning to A69U A70C, the yeast fitness stood at 1.04.

For C61U A69G, the yeast fitness is 0.878.

Turning to C61U C66A, the yeast fitness came to 0.644.

For G58C A69C, the yeast fitness was 1.02.

Regarding C66A G68C, the yeast fitness is 0.678.

For C61A G68U, the yeast fitness stood at 0.534.

Regarding C61A G68C, the yeast fitness stood at 0.607.

In the case of G58C U64A, the yeast fitness turned out to be 0.81.

In the case of U64C G67A, the yeast fitness came out at 0.802.

Take U64C G67C: the yeast fitness amounted to 0.938.

As to G67U A69C, the yeast fitness was found to be 0.795.

In the case of A57U C60G G68C, the yeast fitness came out at 0.532.

Regarding G63A G68C, the yeast fitness was found to be 0.883.

Take G63A G68A: the yeast fitness was determined as 0.843.

Consider U64C A69C A70U, for which the yeast fitness worked out at 0.757.

In the case of G63C A65C, the yeast fitness is 0.638.

Regarding G63C A65G, the yeast fitness is 0.594.

Regarding G67C A69U, the yeast fitness was 0.896.

For the variant A57G G58A C60A C66U, the yeast fitness worked out at 0.595.

As to C62G C66U, the yeast fitness is 0.652.

As for G58C C62G A70U, the yeast fitness is 0.616.

For the variant C60U G67U, the yeast fitness was determined as 0.678.

As to C60U G67C, the yeast fitness came out at 0.828.

In the case of G58U G63C, the yeast fitness was 0.586.

Regarding U64G A70C, the yeast fitness amounted to 0.755.

Regarding A65G C66G, the yeast fitness amounted to 0.897.

Take U64C C66A: the yeast fitness was found to be 0.832.

C60U A69U: the yeast fitness stood at 0.771.

In the case of C62A G63A A70C, the yeast fitness turned out to be 0.54.

For the variant C60G C66G A69U, the yeast fitness is no more than 0.5.

As for C62G A69C, the yeast fitness amounted to 0.617.

In the case of A57U C60G G67A G68C, the yeast fitness was no more than 0.5.

As for A57U A69U, the yeast fitness was 0.668.

Regarding A57U A69C, the yeast fitness was 0.69.

For the variant C61A A65G G68A, the yeast fitness was no more than 0.5.

Consider C61A U64A A69U, for which the yeast fitness was determined as 0.558.

With A57U A69G A70C, the yeast fitness was no more than 0.5.

As to U59C C61G, the yeast fitness stood at 0.588.

For U59C C66G, the yeast fitness is 0.668.

As to U59C C66U, the yeast fitness turned out to be 0.911.

As for C62A A70U, the yeast fitness was 0.858.

In the case of U64G A65U, the yeast fitness stood at 0.648.

As to A65C G67A, the yeast fitness is 0.692.

Regarding U64A A65U, the yeast fitness came out at 0.718.

Take C61U A65U C66U: the yeast fitness is no more than 0.5.

For the variant G68U, the yeast fitness came out at 1.02.

Take G68A: the yeast fitness is 0.963.

For the variant G68C, the yeast fitness was 0.968.

C60A G67A: the yeast fitness is 0.679.

Regarding U59G G67C, the yeast fitness is 0.659.

On to C61A A70U, for which the yeast fitness was found to be 0.673.

On to U59G U64C A65U, for which the yeast fitness was no more than 0.5.

For C61A A69U, the yeast fitness is 0.816.

Regarding C61A A69C, the yeast fitness worked out at 0.631.

G63A A65G A69U: the yeast fitness was 0.609.

Take U64G G68A: the yeast fitness is 0.678.

Turning to A57U C62U, the yeast fitness is 0.617.

Consider A57U A70G, for which the yeast fitness came to 0.753.

Consider A65U G68U, for which the yeast fitness turned out to be 0.99.

In the case of A65U G68C, the yeast fitness was 0.625.

As for C60G G63C, the yeast fitness is no more than 0.5.

Consider C60A G68U, for which the yeast fitness amounted to 0.587.

For the variant A65G A70C, the yeast fitness stood at 0.889.

With C62G A65C, the yeast fitness worked out at 0.6.

Regarding C62G A65G, the yeast fitness came to 0.811.

On to C60A C61G A65U, for which the yeast fitness is no more than 0.5.

Turning to G67A A70C, the yeast fitness stood at 0.901.

On to G58C A70C, for which the yeast fitness is 0.923.

As for G58C A70U, the yeast fitness was determined as 1.

Take A57G U59A C62U: the yeast fitness is no more than 0.5.

Turning to A65U A70C, the yeast fitness amounted to 0.823.

Regarding C61U, the yeast fitness turned out to be 1.01.

For C61A, the yeast fitness turned out to be 0.707.

For the variant C61G, the yeast fitness worked out at 0.688.

As to G58C U59C, the yeast fitness was 0.948.

As for A57G C66G A69U, the yeast fitness is no more than 0.5.

As for G67C A70U, the yeast fitness is 0.904.

Turning to U59C C62U G68U, the yeast fitness came to 0.609.

As to G67A A69G, the yeast fitness was 0.974.

As to C61U G63A, the yeast fitness was found to be 0.874.

Consider G58C G67U, for which the yeast fitness is 0.832.

For the variant U59C U64C, the yeast fitness came out at 0.92.

Consider U59C U64A, for which the yeast fitness was 0.677.

Turning to C62A C66A, the yeast fitness is 0.51.

On to C60A G63A, for which the yeast fitness was determined as 0.584.

On to C60G U64C, for which the yeast fitness was found to be 0.568.

As to C66G G68C, the yeast fitness is 0.634.

As for C66U G68A, the yeast fitness was found to be 0.871.

Consider A57U A65C, for which the yeast fitness worked out at 0.865.

G58A A65G: the yeast fitness was 0.965.

As to G58A A65C, the yeast fitness is 1.05.

As to A65G G67A, the yeast fitness turned out to be 1.03.

Turning to C61U G63U G68A, the yeast fitness stood at 0.529.

With C62A G63A, the yeast fitness came out at 0.578.

On to C62A G63C, for which the yeast fitness was 0.661.

Regarding G58U, the yeast fitness worked out at 1.04.

Turning to G58C, the yeast fitness was 0.992.

With G58A, the yeast fitness was determined as 0.981.

Consider C62A A65U C66U, for which the yeast fitness is no more than 0.5.

As to C62U G67A, the yeast fitness came out at 0.849.

In the case of G58C G68A, the yeast fitness was found to be 0.776.

Take G58C G68U: the yeast fitness came to 0.75.

With G58C G68C, the yeast fitness came out at 0.937.

In the case of C60G A69U A70U, the yeast fitness stood at 0.545.

Regarding C60A C61G, the yeast fitness worked out at 0.635.

C60A C61U: the yeast fitness was 0.599.

In the case of C61A C62G, the yeast fitness was 0.619.

For the variant U59A A65C A70C, the yeast fitness came to 0.551.

With C66A A70U, the yeast fitness turned out to be 0.603.

For the variant C61A C66U, the yeast fitness was determined as 0.691.

Take C61A C66A: the yeast fitness amounted to 0.627.

Consider G58A C61G A70U, for which the yeast fitness is 0.749.

Regarding G58A G67U, the yeast fitness amounted to 0.804.

C61G G67C G68A: the yeast fitness was determined as 0.611.

Turning to G58C C60G, the yeast fitness turned out to be 0.683.

Take C60G C62G A70G: the yeast fitness is no more than 0.5.

C60U C66A: the yeast fitness turned out to be 0.619.

For C60U C66G, the yeast fitness is 0.687.

On to C60U C61U U64G, for which the yeast fitness came out at 0.677.

On to C62G G63C A65U, for which the yeast fitness is no more than 0.5.

Regarding U64G A69C, the yeast fitness came to 0.616.

For the variant U64G A69G, the yeast fitness is 0.789.

Regarding C61U A70C, the yeast fitness amounted to 0.939.

As for C61U A70G, the yeast fitness came to 0.979.

With C61G A70C, the yeast fitness stood at 0.763.

As to A57U G63A, the yeast fitness came out at 0.681.

For the variant U59G A65C, the yeast fitness amounted to 0.558.

Consider A57G U59C A70G, for which the yeast fitness turned out to be 0.684.

Consider A65G C66G A70G, for which the yeast fitness is no more than 0.5.

With C61U A65C G67A G68A, the yeast fitness is no more than 0.5.

As for C62U A69G, the yeast fitness was 0.918.

For the variant C62U A69C, the yeast fitness amounted to 1.02.

Take C60U C62U A70C: the yeast fitness was 0.539.
